# ChEMBL document CHEMBL3611968, “Reengineered tricyclic anti-cancer agents” (Bioorg Med Chem, 2015)
# Activity calls are given as the source filed them. No cut-off for these calls is given here.
# How the values were obtained:
# [1] = molecular target: T1, D(4) dopamine receptor (Homo sapiens) (UniProt P21917); test: Binding affinity to dopamine D4 receptor (unknown origin) at 0.1 mM by radioligand displacement assay relative to control
# T1 sequence (whole entry): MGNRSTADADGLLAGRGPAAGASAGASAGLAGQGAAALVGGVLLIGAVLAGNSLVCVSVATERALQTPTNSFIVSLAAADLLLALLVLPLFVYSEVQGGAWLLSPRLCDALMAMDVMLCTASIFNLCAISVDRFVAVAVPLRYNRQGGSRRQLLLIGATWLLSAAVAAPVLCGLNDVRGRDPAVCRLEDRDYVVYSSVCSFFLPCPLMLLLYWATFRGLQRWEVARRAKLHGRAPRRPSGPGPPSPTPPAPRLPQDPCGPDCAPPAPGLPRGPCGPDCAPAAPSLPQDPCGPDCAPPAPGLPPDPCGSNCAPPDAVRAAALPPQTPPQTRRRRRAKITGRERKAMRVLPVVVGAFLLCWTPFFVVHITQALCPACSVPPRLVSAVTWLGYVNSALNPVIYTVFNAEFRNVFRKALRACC
# [2] = molecular target: D(1A) dopamine receptor (Homo sapiens) (UniProt P21728); test: Binding affinity to dopamine D1 receptor (unknown origin) at 0.1 mM by radioligand displacement assay relative to control
# [3] = molecular target: D(2) dopamine receptor (Homo sapiens) (UniProt P14416); test: Binding affinity to dopamine D2 receptor (unknown origin) at 0.1 mM by radioligand displacement assay relative to control
# [4] = molecular target: D(1B) dopamine receptor (Homo sapiens) (UniProt P21918); test: Binding affinity to dopamine D5 receptor (unknown origin) at 0.1 mM by radioligand displacement assay relative to control
# NCI-H1650 [5] = test: Cytotoxicity against human NCI-H1650 cells assessed as growth inhibition after 48 hrs by MTT assay; assay type: functional
# Summary of the method: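 H1650 cells were exposed to drug for 48 h at five concentrations bracketing 1–40 μM in 10 μM steps, with MTT read-out. GI50 is given only where the data form a sigmoidal dose response.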
# [6] = molecular target: D(3) dopamine receptor (Homo sapiens) (UniProt P35462); test: Binding affinity to dopamine D3 receptor (unknown origin) at 0.1 mM by radioligand displacement assay relative to control
# [7] = AUCinfinity in mouse at 25 mg/kg, ip; assay type: ADME, organism-based; set-up: dose 25 mg/kg, time infinity, route intraperitoneal; conditions: in vivo
# [8] = Bioavailability in mouse at 100 mg/kg, ip administered through DMA/solutol/water; assay type: ADME, organism-based; conditions: in vivo
# [9] = Volume of distribution at steady state in mouse at 1 mg/kg, iv; assay type: ADME, organism-based; conditions: in vivo, read-out: Vdss
# [10] = Tmax in mouse at 25 mg/kg, po; assay type: ADME, organism-based; conditions: in vivo
# [11] = Oral bioavailability in mouse at 100 mg/kg; assay type: ADME, organism-based; conditions: in vivo
# [12] = AUClast in mouse at 1 mg/kg, iv; assay type: ADME, organism-based; conditions: in vivo
# [13] = AUClast in mouse at 25 mg/kg, ip; assay type: ADME, organism-based; conditions: in vivo
# [14] = AUCinfinity in mouse at 100 mg/kg, ip administered through DMA/solutol/water; assay type: ADME, organism-based; set-up: dose 100 mg/kg, route intraperitoneal, time infinity; conditions: in vivo
# [15] = AUClast in mouse at 100 mg/kg, po; assay type: ADME, organism-based; conditions: in vivo
# [16] = AUClast in mouse at 100 mg/kg, ip administered through DMA/solutol/water; assay type: ADME, organism-based; conditions: in vivo
# [17] = Tmax in mouse at 25 mg/kg, ip; assay type: ADME, organism-based; conditions: in vivo
# [18] = Cmax in mouse at 100 mg/kg, po; assay type: ADME, organism-based; set-up: dose 100 mg/kg, route oral; conditions: in vivo
# [19] = Tmax in mouse at 100 mg/kg, po; assay type: ADME, organism-based; conditions: in vivo
# [20] = Bioavailability in mouse at 25 mg/kg, ip; assay type: ADME, organism-based; conditions: in vivo
# [21] = Oral bioavailability in mouse at 25 mg/kg; assay type: ADME, organism-based; conditions: in vivo
# [22] = Tmax in mouse at 100 mg/kg, ip administered through DMA/solutol/water; assay type: ADME, organism-based; conditions: in vivo
# [23] = Half life in mouse at 1 mg/kg, iv; assay type: ADME, organism-based; conditions: in vivo
# [24] = AUClast in mouse at 25 mg/kg, po; assay type: ADME, organism-based; conditions: in vivo
# [25] = Cmax in mouse at 25 mg/kg, ip; assay type: ADME, organism-based; set-up: dose 25 mg/kg, route intraperitoneal; conditions: in vivo
# [26] = AUCinfinity in mouse at 25 mg/kg, po; assay type: ADME, organism-based; set-up: dose 25 mg/kg, route oral, time infinity; conditions: in vivo
# [27] = Cmax in mouse at 100 mg/kg, ip administered through DMA/solutol/water; assay type: ADME, organism-based; set-up: dose 100 mg/kg, route intraperitoneal; conditions: in vivo
# [28] = Clearance in mouse at 1 mg/kg, iv; assay type: ADME, organism-based; conditions: in vivo
# [29] = AUCinfinity in mouse at 1 mg/kg, iv; assay type: ADME, organism-based; set-up: dose 1 mg/kg, time infinity, route intravenous; conditions: in vivo
# [30] = Cmax in mouse at 25 mg/kg, po; assay type: ADME, organism-based; set-up: dose 25 mg/kg, route oral; conditions: in vivo
# NCI-H1650 [31] = test: Inhibition of ERK phosphorylation in human NCI-H1650 cells at 20 to 40 uM after 12 hrs by Western blot analysis; assay type: cell-based
# [32] = molecular target: RAC-alpha serine/threonine-protein kinase (Homo sapiens) (UniProt P31749); test: Inhibition of AKT phosphorylation in human NCI-H1650 cells at 20 to 40 uM after 12 hrs by Western blot analysis; assay type: cell-based
# RAC-alpha serine/threonine-protein kinase (Homo sapiens), sequence (P31749 whole entry): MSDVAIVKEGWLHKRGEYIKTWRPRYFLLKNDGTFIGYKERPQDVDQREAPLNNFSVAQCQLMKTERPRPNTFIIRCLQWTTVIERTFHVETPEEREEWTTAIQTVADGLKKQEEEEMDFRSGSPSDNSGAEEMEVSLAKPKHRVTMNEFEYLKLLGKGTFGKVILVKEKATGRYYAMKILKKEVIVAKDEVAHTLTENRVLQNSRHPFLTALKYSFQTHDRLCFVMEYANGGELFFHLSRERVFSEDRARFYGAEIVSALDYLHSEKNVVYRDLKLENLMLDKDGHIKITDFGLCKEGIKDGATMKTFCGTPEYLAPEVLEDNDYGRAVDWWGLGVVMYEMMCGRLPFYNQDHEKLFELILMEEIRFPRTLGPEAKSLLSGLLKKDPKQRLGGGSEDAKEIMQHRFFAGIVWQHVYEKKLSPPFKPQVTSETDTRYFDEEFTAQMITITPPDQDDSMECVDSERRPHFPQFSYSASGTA
# D(3) dopamine receptor (Homo sapiens), sequence (P35462 whole entry): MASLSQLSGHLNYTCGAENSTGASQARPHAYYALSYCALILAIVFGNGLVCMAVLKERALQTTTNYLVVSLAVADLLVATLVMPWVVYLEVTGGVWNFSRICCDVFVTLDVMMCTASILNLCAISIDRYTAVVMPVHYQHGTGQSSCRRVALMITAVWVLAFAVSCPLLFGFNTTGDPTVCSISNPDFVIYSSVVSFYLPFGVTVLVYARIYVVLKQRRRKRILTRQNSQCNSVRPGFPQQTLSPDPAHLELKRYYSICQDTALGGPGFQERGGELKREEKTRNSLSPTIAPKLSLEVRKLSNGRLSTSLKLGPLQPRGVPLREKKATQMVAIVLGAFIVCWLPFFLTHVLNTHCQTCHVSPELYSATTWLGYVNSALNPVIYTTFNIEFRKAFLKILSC
# D(1B) dopamine receptor (Homo sapiens), sequence (P21918 whole entry): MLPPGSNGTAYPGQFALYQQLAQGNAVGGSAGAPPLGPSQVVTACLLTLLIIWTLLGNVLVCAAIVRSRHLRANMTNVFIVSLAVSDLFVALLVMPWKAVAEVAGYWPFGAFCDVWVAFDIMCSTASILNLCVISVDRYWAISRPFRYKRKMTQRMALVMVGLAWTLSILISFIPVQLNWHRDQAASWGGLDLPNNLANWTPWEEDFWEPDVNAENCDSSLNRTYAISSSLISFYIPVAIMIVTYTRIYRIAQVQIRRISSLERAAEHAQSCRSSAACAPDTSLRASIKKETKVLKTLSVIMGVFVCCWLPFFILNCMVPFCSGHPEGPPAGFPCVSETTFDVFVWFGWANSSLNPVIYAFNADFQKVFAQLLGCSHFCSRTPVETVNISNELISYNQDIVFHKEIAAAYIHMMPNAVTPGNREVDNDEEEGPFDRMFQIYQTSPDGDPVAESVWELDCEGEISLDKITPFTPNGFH
# D(1A) dopamine receptor (Homo sapiens), sequence (P21728 whole entry): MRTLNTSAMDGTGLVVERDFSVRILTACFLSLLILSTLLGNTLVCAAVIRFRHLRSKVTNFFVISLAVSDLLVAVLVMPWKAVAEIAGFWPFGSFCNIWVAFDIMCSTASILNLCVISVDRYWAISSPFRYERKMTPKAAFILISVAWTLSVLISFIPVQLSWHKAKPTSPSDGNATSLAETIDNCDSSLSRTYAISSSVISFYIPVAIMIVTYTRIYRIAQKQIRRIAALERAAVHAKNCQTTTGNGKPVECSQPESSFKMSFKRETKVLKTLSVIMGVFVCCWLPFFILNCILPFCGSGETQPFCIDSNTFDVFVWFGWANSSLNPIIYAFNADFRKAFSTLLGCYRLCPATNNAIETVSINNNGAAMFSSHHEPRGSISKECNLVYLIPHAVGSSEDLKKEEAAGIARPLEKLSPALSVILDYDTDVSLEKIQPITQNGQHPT
# D(2) dopamine receptor (Homo sapiens), sequence (P14416 whole entry): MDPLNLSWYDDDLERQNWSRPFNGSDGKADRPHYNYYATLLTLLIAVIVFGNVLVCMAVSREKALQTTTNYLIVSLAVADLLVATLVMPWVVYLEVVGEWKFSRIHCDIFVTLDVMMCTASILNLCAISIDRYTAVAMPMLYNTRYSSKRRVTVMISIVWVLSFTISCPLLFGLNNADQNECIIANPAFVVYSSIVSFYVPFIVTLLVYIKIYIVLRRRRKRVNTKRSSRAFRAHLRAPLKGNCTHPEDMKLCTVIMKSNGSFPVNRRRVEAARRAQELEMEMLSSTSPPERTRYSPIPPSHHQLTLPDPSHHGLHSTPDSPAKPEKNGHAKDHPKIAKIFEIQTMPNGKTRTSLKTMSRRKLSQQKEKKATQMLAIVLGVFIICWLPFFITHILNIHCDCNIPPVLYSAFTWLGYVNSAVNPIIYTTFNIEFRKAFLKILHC
structure (smiles),measurement,setting,value
COC(=O)NCCCN1c2ccccc2CCc2ccc(Cl)cc21,inhibition,[1],< 5%
same,inhibition,[2],< 5%
same,inhibition,[3],< 5%
same,inhibition,[4],< 10%
same,GI50,"NCI-H1650 [5]; NCI-H1650, 48 h",> 40 µM
same,inhibition,[6],< 5%
Cc1ccc(S(=O)(=O)NCCCN2c3ccccc3CCc3ccc(Cl)cc32)cc1,inhibition,[1],< 5%
same,inhibition,[2],< 5%
same,inhibition,[3],< 5%
same,inhibition,[4],< 10%
same,GI50,"NCI-H1650 [5]; NCI-H1650, 48 h",> 40 µM
same,inhibition,[6],< 5%
O=S(=O)(NC[C@H](O)CN1c2ccccc2CCc2ccccc21)c1ccc(OC(F)(F)F)cc1,AUC(0-inf),[7],5790 ng·h/mL
same,bioavailability,[8],94%
same,Vd,[9],1.61 L/kg
same,Tmax,[10],1 h
same,bioavailability,[11],50%
same,AUC(0-t),[12],370 ng·h/mL
same,AUC(0-t),[13],5700 ng·h/mL
same,AUC(0-inf),[14],34700 ng·h/mL
same,AUC(0-t),[15],18500 ng·h/mL
same,AUC(0-t),[16],34700 ng·h/mL
same,Tmax,[17],1 h
same,Cmax,[18],4880 ng/mL
same,Tmax,[19],2 h
same,bioavailability,[20],62%
same,bioavailability,[21],36%
same,Tmax,[22],1 h
same,half-life,[23],0.81 h
same,AUC(0-t),[24],3300 ng·h/mL
same,Cmax,[25],2240 ng/mL
same,AUC(0-inf),[26],3460 ng·h/mL
same,GI50,"NCI-H1650 [5]; NCI-H1650, 48 h",15 µM
same,Cmax,[27],6490 ng/mL
same,clearance,[28],44 mL/min/kg
same,AUC(0-inf),[29],376 ng·h/mL
same,Cmax,[30],1310 ng/mL
CC(=O)Nc1ccc(S(=O)(=O)NCCCN2c3ccccc3CCc3ccc(Cl)cc32)cc1,GI50,"NCI-H1650 [5]; NCI-H1650, 48 h",15 µM
O=S(=O)(NCCCN1c2ccccc2CCc2ccc(Cl)cc21)c1ccc(Cl)cc1F,GI50,"NCI-H1650 [5]; NCI-H1650, 48 h",20.8 µM
CC(=O)Nc1ncc(S(=O)(=O)NCCCN2c3ccccc3CCc3ccccc32)s1,GI50,"NCI-H1650 [5]; NCI-H1650, 48 h",> 40 µM
CC(=O)NCCCN1c2ccccc2CCc2ccc(Cl)cc21,GI50,NCI-H1650 [5],inactive
O=S(=O)(NCCCN1c2ccccc2CCc2ccc(Cl)cc21)C1CCCCC1,GI50,NCI-H1650 [5],inactive
CC(CNS(=O)(=O)c1ccc(Cl)cc1)CN1c2ccccc2CCc2ccccc21 (stereo unspecified),GI50,"NCI-H1650 [5]; NCI-H1650, 48 h",23 µM
O=S(=O)(N[C@H]1CC[C@H](N2c3ccccc3CCc3ccccc32)CC1)c1ccc(Cl)cc1,GI50,"NCI-H1650 [5]; NCI-H1650, 48 h",15 µM
O=S(=O)(NCCCN1c2ccccc2OCc2cccnc21)c1ccc(Cl)cc1,GI50,"NCI-H1650 [5]; NCI-H1650, 48 h",> 40 µM
O=C(NCCCN1c2ccccc2CCc2ccc(Cl)cc21)NS(=O)(=O)c1ccc(OC(F)(F)F)cc1,GI50,NCI-H1650 [5],inactive
CCN(CC)C(C)CN1c2ccccc2Sc2ccccc21 (stereo unspecified) [ETHOPROPAZINE],GI50,"NCI-H1650 [5]; NCI-H1650, 48 h",> 40 µM
CN(C)CCCN1c2ccccc2Sc2ccc(Cl)cc21 [CHLORPROMAZINE],GI50,"NCI-H1650 [5]; NCI-H1650, 48 h",30.3 µM
O=S(=O)(NCCCN1c2ccccc2CCc2cccnc21)c1ccc(Cl)cc1,GI50,"NCI-H1650 [5]; NCI-H1650, 48 h",27 µM
O=S(=O)(NCCCN1c2ccccc2Sc2ccc(Cl)cc21)c1ccc(Oc2ccccc2)cc1,GI50,"NCI-H1650 [5]; NCI-H1650, 48 h",> 40 µM
O=C(NCCCN1c2ccccc2CCc2ccc(Cl)cc21)Nc1ccc(OC(F)(F)F)cc1,GI50,"NCI-H1650 [5]; NCI-H1650, 48 h",> 40 µM
Cn1ccc2c(S(=O)(=O)NCCCN3c4ccccc4CCc4ccccc43)cccc21,GI50,"NCI-H1650 [5]; NCI-H1650, 48 h",> 40 µM
Cc1nn(C)c(Cl)c1S(=O)(=O)NCCCN1c2ccccc2CCc2ccccc21,GI50,"NCI-H1650 [5]; NCI-H1650, 48 h",> 40 µM
COc1ccc(S(=O)(=O)NCCCN2c3ccccc3CCc3ccc(Cl)cc32)cc1,GI50,"NCI-H1650 [5]; NCI-H1650, 48 h",24.4 µM
O=S(=O)(NC1CCOC2(C1)c1ccccc1CCc1ccccc12)c1ccc(Cl)cc1 (stereo unspecified),GI50,"NCI-H1650 [5]; NCI-H1650, 48 h",> 40 µM
O=S(=O)(NCCN1c2ccccc2Sc2ccc(Cl)cc21)c1ccc(Cl)cc1,inhibition,NCI-H1650 [31],Active
same,GI50,"NCI-H1650 [5]; NCI-H1650, 48 h",20 µM
same,inhibition,[32],Active
O=S(=O)(NCCCN1c2ccccc2CCc2ccc(Cl)cc21)c1ccccc1,GI50,"NCI-H1650 [5]; NCI-H1650, 48 h",25 µM
O=S(=O)(NCCC=C1c2ccccc2CCc2ccccc21)c1ccc(F)cc1,GI50,"NCI-H1650 [5]; NCI-H1650, 48 h",20 µM
O=S(=O)(c1ccc(Cl)cc1)N1CCC(=C2c3ccccc3CCc3ccccc32)CC1,GI50,NCI-H1650 [5],inactive
CN(CCCN1c2ccccc2CCc2ccc(Cl)cc21)S(=O)(=O)c1ccc(OC(F)(F)F)cc1,GI50,NCI-H1650 [5],inactive
CN(CCN1c2ccccc2Sc2ccc(Cl)cc21)S(=O)(=O)c1ccc(Cl)cc1,GI50,NCI-H1650 [5],inactive
O=S(=O)(NCCCN1c2ccccc2CCc2ccc(Cl)cc21)c1cnc(Cl)c(Br)c1,GI50,"NCI-H1650 [5]; NCI-H1650, 48 h",> 40 µM
CS(=O)(=O)c1ccc(S(=O)(=O)NCCCN2c3ccccc3CCc3ccc(Cl)cc32)cc1,GI50,"NCI-H1650 [5]; NCI-H1650, 48 h",15.1 µM
O=S(=O)(NCCCN1c2ccccc2CCc2ccc(Cl)cc21)c1cc(Cl)c(Cl)s1,GI50,"NCI-H1650 [5]; NCI-H1650, 48 h",18 µM
O=S(=O)(NCCCN1c2ccccc2CCc2ncccc21)c1ccc(Cl)cc1,GI50,"NCI-H1650 [5]; NCI-H1650, 48 h",30 µM
O=S(=O)(NCCN1c2ccccc2Sc2ccc(Cl)cc21)c1ccc(OC(F)(F)F)cc1,GI50,"NCI-H1650 [5]; NCI-H1650, 48 h",25 µM
O=S(=O)(N[C@H]1CCC[C@@H](N2c3ccccc3CCc3ccccc32)C1)c1ccc(OC(F)(F)F)cc1,GI50,"NCI-H1650 [5]; NCI-H1650, 48 h",25 µM
O=S(=O)(NCCCN1c2ccccc2CCc2ccc(Cl)cc21)c1cccc(OC(F)(F)F)c1,GI50,"NCI-H1650 [5]; NCI-H1650, 48 h",20 µM
O=S(=O)(NCCCN1c2ccccc2CCc2ccccc21)c1ccc2c(c1)OCO2,GI50,NCI-H1650 [5],inactive
O=S(=O)(c1ccc(OC(F)(F)F)cc1)N1CCCCC1CCN1c2ccccc2Sc2ccc(Cl)cc21 (stereo unspecified),GI50,NCI-H1650 [5],inactive
O=S(=O)(c1ccc(Cl)cc1)N1CCCCC1CCN1c2ccccc2CCc2ccccc21 (stereo unspecified),GI50,NCI-H1650 [5],inactive
O=S(=O)(NCCCN1c2ccccc2CCc2cccnc21)c1ccc(OC(F)(F)F)cc1,GI50,"NCI-H1650 [5]; NCI-H1650, 48 h",22 µM
O=S(=O)(NCCNC1c2ccccc2CCc2ccccc21)c1ccc(OC(F)(F)F)cc1,GI50,"NCI-H1650 [5]; NCI-H1650, 48 h",25 µM
O=S(=O)(NCCCN1c2ccccc2CCc2ccccc21)N1CCOCC1,GI50,NCI-H1650 [5],inactive
